This is an account of results in publication PMC9826232 (Chemmedchem, 2022).

One data set relates to pAkt in SNU‐1 cells. Nature of the data set: HTRF assay of downstream phosphorylation, pAkt in SNU-1. It counts as cell-based. Particulars: Homo sapiens, SNU1, read-out: pAkt IC50. The essentials: (§1)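 Test compound was given as a 3-fold 8-point series, top 330 μM final, 1 % DMSO, for 1 h. EGF at 3 nM final was then added for 15 min. Cells were lysed 30 min at room temperature. TR-FRET antibody detection followed after 20 h at room temperature; read-out gave IC50.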
A general note: TR-FRET usually uses a lanthanide donor and a delayed reading to cut background.

A further data set concerns the target (GTP)K‐Ras4B (Homo sapiens, UniProt P01116). Description: MST. The data set is classed as binding.
A further data set relates to HCT15 (G13D). Description: CellTiter-Glo cell viability assay, HCT15. The data set is classed as cell-based. Particulars: Homo sapiens, HCT-15, 72 h, read-out: Cellular activity IC50, HCT15 (G13D). Put shortly:
(§2)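 Cells seeded, then held 24 h at 37 °C/5 % CO2 before test compound in DMSO was added at various concentrations. Plates were incubated a further 72 h at 37 °C, 5 % CO2, humidified. Controls were DMSO vehicle and 10 μM staurosporine. CellTiter-Glo reagent was added at equal volume to the medium, then 2 min shaking and 10 min at room temperature before luminescence (ATP) reading. IC50 from dose-response fit; plates accepted only if Z' ≥0.5, from 16 control values each.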
On the technique in general: Cellular ATP, detected with luciferase, serves as a proxy for viable cell number.

The test system of a further data set is pErk in SNU‐1 cells. Nature of the data set: HTRF assay of downstream phosphorylation, pErk in SNU-1. The data set is classed as cell-based. Particulars: Homo sapiens, SNU1, read-out: pErk IC50. Put shortly: as §1
In a further data set the test system is NCI‐H441 (G12 V). Description: CellTiter-Glo cell viability assay, NCI-H441. It counts as cell-based. Particulars: Homo sapiens, NCI-H441, 72 h, read-out: Cellular activity IC50, NCI‐H441 (G12 V). The essentials: as §2
A short description of data set [1]: Stability in cell culture medium. It counts as in vitro ADME. The settings on record: 24 h.
The subject of a further data set is tErk in A375 cells. Description: HTRF assay, tErk in A375. The data set is classed as cell-based. Particulars: Homo sapiens, A-375, read-out: tErk IC50.
A further data set deals with pAkt in A375 cells. Nature of the data set: HTRF assay of downstream phosphorylation, pAkt in A375. The data set is classed as cell-based. Particulars: Homo sapiens, A-375, read-out: pAkt IC50.
Another data set relates to tAkt in SNU‐1 cells. Nature of the data set: HTRF assay, tAkt in SNU-1. The data set is classed as cell-based. The settings on record: Homo sapiens, SNU1, read-out: tAkt IC50. The essentials:
as §1

In a further data set the test system is tAkt in A375 cells. Nature of the data set: HTRF assay, tAkt in A375. The data set is classed as cell-based. The settings on record: Homo sapiens, A-375, read-out: tAkt IC50.
In the next data set the test system is tErk in SNU‐1 cells. Nature of the data set: HTRF assay, tErk in SNU-1. The data set is classed as cell-based. The settings on record: Homo sapiens, SNU1, read-out: tErk IC50. Put shortly:
as §1

The test system of a further data set is H358 (G12 C). Description: CellTiter-Glo cell viability assay, H358. It counts as cell-based. Particulars: Homo sapiens, NCI-H358, 72 h, read-out: Cellular activity IC50, H358 (G12 C). Put shortly: as §2
The subject of another data set is pErk in A375 cells. Nature of the data set: HTRF assay of downstream phosphorylation, pErk in A375. The data set is classed as cell-based. The settings on record: Homo sapiens, A-375, read-out: pErk IC50.
In a further data set the test system is SNU‐1 (G12D). Description: CellTiter-Glo cell viability assay, SNU-1. It counts as cell-based. Particulars: Homo sapiens, SNU1, 72 h, read-out: Cellular activity IC50, SNU‐1 (G12D). Put shortly:
as §2

Another data set concerns A549 (G12S). Nature of the data set: CellTiter-Glo cell viability assay, A549. It counts as cell-based. Particulars: Homo sapiens, A549, 72 h, read-out: Cellular activity IC50, A549 (G12S). Put shortly:
as §2

The next data set concerns the target K‐Ras wild type protein (Homo sapiens, UniProt P01116). Description: Nucleotide exchange assay. The data set is classed as biochemical. Put shortly:
(§3)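 SOS1 (final 30.2 nM for G12D, 4.6 nM for wild type) and GTP (1 μM final) follow. Incubated overnight at room temperature, then GDP detection reagent for 1 h. Luminescence read; IC50 from sigmoidal curves.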

A short description of data set [2]: Control assay for nucleotide exchange assay. Particulars: 3 mM compound; percent of control.
The target of a further data set is K‐Ras(G12D) (Homo sapiens, UniProt P01116, G12D). Description: Nucleotide exchange assay. It counts as biochemical. Put shortly: as §3
Another data set addresses (GDP)K‐Ras4B (Homo sapiens, UniProt P01116). Nature of the data set: MST. The data set is classed as binding.
The nature of data set [3]: Stability in human plasma solution. The data set is classed as in vitro ADME. The settings on record: over 24 h.
For data set [4] the following is noted: cited from earlier work.
A further data set deals with K‐Ras4B (Homo sapiens, UniProt P01116). Nature of the data set: NMR titration experiments. It counts as binding. Put shortly:
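GDP-bound K-Ras4B was titrated with test compound and followed by NMR chemical shift perturbation; KD derived from the titration.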

K‐Ras(G12D), sequence (P01116 1-188 isoform P01116-2 G12D): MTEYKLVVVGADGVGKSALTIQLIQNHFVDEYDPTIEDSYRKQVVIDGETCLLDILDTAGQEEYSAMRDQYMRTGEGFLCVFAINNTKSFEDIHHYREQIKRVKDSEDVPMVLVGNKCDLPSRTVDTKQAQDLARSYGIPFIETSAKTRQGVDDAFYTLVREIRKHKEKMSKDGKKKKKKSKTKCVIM
K‐Ras wild type protein, sequence (P01116 1-188 isoform P01116-2): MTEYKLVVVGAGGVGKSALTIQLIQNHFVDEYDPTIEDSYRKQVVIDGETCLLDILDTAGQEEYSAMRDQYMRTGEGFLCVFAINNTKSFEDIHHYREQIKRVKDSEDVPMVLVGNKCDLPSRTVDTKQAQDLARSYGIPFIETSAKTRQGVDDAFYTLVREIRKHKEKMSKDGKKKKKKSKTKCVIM
(GDP)K‐Ras4B, sequence (P01116 1-188 isoform P01116-2): as above
K‐Ras4B, sequence (P01116 1-188 isoform P01116-2): as above
(GTP)K‐Ras4B, sequence (P01116 1-188 isoform P01116-2): as above

In general, IC50 refers to the concentration that gives 50% inhibition. Usually Kd stands for the concentration at which binding is half-saturated. Turning to `Oc1ccc(C(=NOCc2ccccc2)c2ccc(O)cc2)cc1` [compound 11, Bis(4‐hydroxyphenyl)methanone‐O‐benzyl oxime], the IC50 with pAkt in SNU‐1 cells was 47.7 µM; in the data set with HCT15 (G13D), 43.9 ± 1.8 µM; in the data set on pErk in SNU‐1 cells it was 218 µM; in the data set with NCI‐H441 (G12 V), 62.2 ± 4.8 µM; in the data set on tErk in A375 cells it was 77.2 µM; in the data set on pAkt in A375 cells it was over 1000 µM. Further, the IC50 with tAkt in SNU‐1 cells was 475 µM; with tAkt in A375 cells, 749 µM; with tErk in SNU‐1 cells, over 1000 µM; with H358 (G12 C), 58.6 ± 0.5 µM; in the data set on pErk in A375 cells it was 48.8 µM; with SNU‐1 (G12D) it was 41.7 ± 4.2 µM. Besides, the results for the half-maximal inhibitory concentration (IC50) in the data set on A549 (G12S), against K‐Ras wild type protein and against K‐Ras(G12D) were 54.3 ± 3.6 µM, 1330 ± 343 µM and 431 ± 22 µM, respectively. The Kd worked out at 602 µM on (GTP)K‐Ras4B and 89 µM at (GDP)K‐Ras4B. Further, the “stability in cell culture medium” value in [1] was “completely stable”. The “WT %CRTL (3 mM)” value in data set [2] worked out at 98%. In addition, the “stability in human plasma solution” value in data set [3] came out at 92%.
For `O=[N+]([O-])c1ccc(NN=C(c2ccc(O)cc2)c2ccc(O)cc2)c([N+](=O)[O-])c1` [7 a, 4,4′‐((2‐(2,4‐Dinitrophenyl)hydrazinylidene)methylene)diphenol], the half-inhibitory concentration (IC50) is 18.9 ± 0.6 µM in the data set with HCT15 (G13D); 22.8 ± 4.2 µM in the data set on NCI‐H441 (G12 V); 20.9 ± 0.8 µM in the data set with H358 (G12 C); 16.7 ± 1.2 µM in the data set on SNU‐1 (G12D); 16.1 ± 1.5 µM with A549 (G12S); 306 ± 49 µM against K‐Ras wild type protein. On K‐Ras(G12D), this compound displayed a 50% inhibitory concentration (IC50) of 236 ± 46 µM. Further, in data set [4], the tolerability entry is reported as “well tolerated”. For the same compound, the “WT %CRTL (3 mM)” value in [2] stood at 26%.
For `O=C(c1nc2cccc(O)c2[nH]1)c1cc2cccc(O)c2o1` [compound 12, (7‐Hydroxy‐1H‐benzimidazol‐2‐yl)‐(7‐hydroxybenzofuran‐2‐yl)methanon], the results for the Kd on (GTP)K‐Ras4B, on K‐Ras4B and on (GDP)K‐Ras4B were 34 µM, 500 ± 100 µM and 59 µM, respectively. Further, the IC50 with HCT15 (G13D) came out at 37.7 ± 0.4 µM; with NCI‐H441 (G12 V) it was 47.4 ± 3 µM; with H358 (G12 C) it was 37.7 ± 1.3 µM; in the data set on SNU‐1 (G12D), 34.5 ± 2.1 µM; in the data set with A549 (G12S), 45.3 ± 1.5 µM; on K‐Ras wild type protein, 1100 ± 381 µM. Further, on K‐Ras(G12D), half-maximal inhibition (IC50) was put at 340 ± 72 µM. In addition, the “fold stronger binding to K‐Ras4B than DHBP” value at K‐Ras4B (NMR titration KD ratio versus DHBP) was found to be 18 fold. Also, the “WT %CRTL (3 mM)” value in data set [2] is given as 75%.
